Consider one compound from ChEMBL document CHEMBL5678802, “Small-molecule p21-activated kinase inhibitor PF-3758309 is a potent inhibitor of oncogenic signaling and tumor growth” (Proc Natl Acad Sci U S A, 2010).

Each structure is given as a SMILES string. Calls of active or inactive are those of the source. The calls are words filed in the database; no cut-off is given here.

The test system of one data set is NCI-H1666. The experiment in a line: Inhibition of anchorage independent cell growth in human NCI-H1666 cells incubated for 6 days by Alamar blue reagent based fluorescence plate reader analysis. The class given is functional. Particulars: NCI-H1666, 144 h. In general terms: Alamar Blue is a resazurin reagent that responds to reducing activity.
Data set [1] is described as follows: Drug concentration in nude mouse plasma xenografted with human HCT-116 cells at 0.36 mg/kg administered via pump for 9 days by LC-MS/MS analysis. The class given is ADME, organism-based. To be noted: time 9 day. Background: Xenograft models place foreign cells or tissue in a host animal.
The test system of data set [2] is HCT-116. The experiment in a line: Antitumor activity against human HCT-116 cells xenografted in nude mouse assessed as reduction in Src phosphorylation at Y416 residue at 15 to 150 mg/kg/day administered via pump for 18 hrs by Reverse-Phase protein array analysis. Particulars: dose 15-150 mg/kg/day. The class given is functional, organism-based.
In a further data set the test system is NCI-H1993. The experiment in a line: Inhibition of anchorage independent cell growth in human NCI-H1993 cells incubated for 6 days by Alamar blue reagent based fluorescence plate reader analysis. The class given is functional. Particulars: NCI-H1993, 144 h.
Another data set deals with SU.86.86. In words: Antiproliferative activity against human SU-86-86 cells assessed as inhibition of cell proliferation incubated for 3 days by CellTiter-Glo Luminescent Cell Viability Assay. The class given is functional, cell-based. To be noted: SU.86.86, 72 h. Put shortly:
(§1)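 Cells of each line were plated in 384-well plates on day 1 and exposed to compound from day 2 for 3 days. On day 5 all medium was aspirated. Viable cell number was read by CellTiter-Glo luminescence, which quantifies cellular ATP.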
In general terms: In ATP-based viability assays light output follows the ATP content of the culture.

The subject of a further data set is NCI-H526. The experiment in a line: Antiproliferative activity against human NCI-H526 cells assessed as inhibition of cell proliferation incubated for 3 days by CellTiter-Glo Luminescent Cell Viability Assay. The class given is functional, cell-based. To be noted: NCI-H526, 72 h. The method in brief: as §1
The next data set has as its system NCI-H1299. The experiment in a line: Inhibition of anchorage independent cell growth in human NCI-H1299 cells incubated for 6 days by Alamar blue reagent based fluorescence plate reader analysis. The class given is functional. To be noted: NCI-H1299, 144 h.
A further data set deals with A549. The experiment in a line: Antitumor activity against human A549 cells xenografted in nude mouse assessed as tumor growth inhibition at 10 mg/kg, po administered once daily for 9 to 18 days relative to control. The class given is functional. To be noted: time 9-18 day, read-out: TGI. The method in brief:
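Tumor cells were implanted s.c. into the right flank of female nu/nu nude mice aged 6–8 weeks. Animals were randomized into treatment groups once tumors were established (example: day 8 postimplant, about 170 mm3, animals >22 g). Compound in 0.5% methylcellulose was given by oral gavage. Tumors were measured with calipers two to three times per week.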

Data set [3] has as its target Serine/threonine-protein kinase PAK 4 (Homo sapiens, UniProt O96013). Particulars: dose 50.0 µM.
Data set [4] deals with HCT-116. In words: Antitumor activity against human HCT-116 cells xenografted in nude mouse assessed as tumor growth inhibition at 1.1 mg/kg administered via pump for 9 days relative to control. The class given is functional. To be noted: HCT-116, 216 h, time 9 day, read-out: TGI.
In data set [5] the target is T1, Serine/threonine-protein kinase D1 (Homo sapiens, UniProt Q15139).
T1 sequence (Q15139 whole entry): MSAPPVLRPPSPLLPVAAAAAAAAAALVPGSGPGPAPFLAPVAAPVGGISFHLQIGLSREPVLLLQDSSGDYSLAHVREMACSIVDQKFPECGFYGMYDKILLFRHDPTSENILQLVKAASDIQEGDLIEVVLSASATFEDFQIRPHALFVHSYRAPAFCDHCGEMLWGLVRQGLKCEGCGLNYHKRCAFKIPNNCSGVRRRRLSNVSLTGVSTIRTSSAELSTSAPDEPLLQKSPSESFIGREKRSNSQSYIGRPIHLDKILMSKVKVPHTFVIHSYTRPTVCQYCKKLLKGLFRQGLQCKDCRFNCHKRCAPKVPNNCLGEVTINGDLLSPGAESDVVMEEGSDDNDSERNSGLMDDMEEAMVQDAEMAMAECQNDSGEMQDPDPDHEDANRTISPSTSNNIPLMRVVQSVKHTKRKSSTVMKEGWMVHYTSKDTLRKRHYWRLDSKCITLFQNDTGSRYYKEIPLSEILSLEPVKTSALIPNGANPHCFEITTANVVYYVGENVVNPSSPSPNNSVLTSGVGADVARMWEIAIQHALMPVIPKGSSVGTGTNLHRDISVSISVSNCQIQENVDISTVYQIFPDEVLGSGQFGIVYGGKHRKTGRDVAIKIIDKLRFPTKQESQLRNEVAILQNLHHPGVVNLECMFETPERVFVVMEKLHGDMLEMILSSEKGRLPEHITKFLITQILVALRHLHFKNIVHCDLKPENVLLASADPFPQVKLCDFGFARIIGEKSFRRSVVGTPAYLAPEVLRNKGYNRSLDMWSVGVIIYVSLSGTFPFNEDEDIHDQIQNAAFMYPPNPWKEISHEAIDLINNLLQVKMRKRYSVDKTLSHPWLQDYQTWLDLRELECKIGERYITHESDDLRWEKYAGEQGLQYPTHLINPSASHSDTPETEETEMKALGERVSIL
In words: Inhibition of human PKCmu in presence of ATP.

The subject of another data set is Calu-6. In words: Antiproliferative activity against human Calu-6 cells assessed as inhibition of cell proliferation incubated for 3 days by CellTiter-Glo Luminescent Cell Viability Assay. The class given is functional, cell-based. To be noted: Calu-6, 72 h. The method in brief: (§2)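 Cancer cell lines seeded in 384-well plates on day 1; compound added on day 2 and left for 3 days. On day 5 all medium was aspirated, and viable cells were quantified by CellTiter-Glo luminescence, which measures cellular ATP. Dose-dependent effects on proliferation were determined.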

For another data set, the system named is NCI-H1651. The experiment in a line: Antiproliferative activity against human NCI-H1651 cells assessed as inhibition of cell proliferation incubated for 3 days by CellTiter-Glo Luminescent Cell Viability Assay. The class given is functional, cell-based. Particulars: NCI-H1651, 72 h. Put shortly: as §2
Data set [6] is described as follows: Antiproliferative activity against human PaTu 8902 cells assessed as inhibition of cell proliferation incubated for 3 days by CellTiter-Glo Luminescent Cell Viability Assay. The class given is functional, cell-based. To be noted: PaTu 8902, 72 h. Put shortly:
as §1

Data set [7] can be described thus: Drug exposure in nude mouse xenografted with human HCT-116 cells at 1.1 to 3.3 mg/kg, sc administered for 6 days. The class given is ADME, organism-based. To be noted: in vivo, dose 1.1-3.3 mg/kg, time 6 day, read-out: Drug uptake.
The next data set has as its system ZR-75-1. The experiment in a line: Antiproliferative activity against human ZR-75-1 cells assessed as inhibition of cell proliferation incubated for 3 days by CellTiter-Glo Luminescent Cell Viability Assay. Particulars: ZR-75-1, 72 h. The class given is functional, cell-based. Put shortly:
as §1

The target in data set [8] is Serine/threonine-protein kinase Chk2 (Homo sapiens, UniProt O96017). The experiment in a line: Inhibition of human CHK2 in presence of ATP by cellular assay.
Data set [9] deals with HCT-116. The experiment in a line: Downregulation of camptothecin-induced phospho-S474-PAK4 level in human HCT-116 cells at 1 uM preincubated with compound for 15 mins followed by camptothecin stimulation and measured after 20 hrs by Western blot analysis. The class given is functional, cell-based. To be noted: time 20.25 hrs.
A further data set deals with NCI-H1437. The experiment in a line: Inhibition of anchorage independent cell growth in human NCI-H1437 cells incubated for 6 days by Alamar blue reagent based fluorescence plate reader analysis. The class given is functional. To be noted: NCI-H1437, 144 h.
The test system of another data set is Panc 02.03. In words: Antiproliferative activity against human Panc 02.03 cells assessed as inhibition of cell proliferation incubated for 3 days by CellTiter-Glo Luminescent Cell Viability Assay. The class given is functional, cell-based. To be noted: Panc 02.03, 72 h. Put shortly: as §1
The target of data set [10] is Ribosomal protein S6 kinase alpha-3 (Homo sapiens, UniProt P51812). The experiment in a line: Inhibition of human RSK2 in presence of ATP relative to control. Particulars: concentration not given here.
Sequence of Ribosomal protein S6 kinase alpha-3 (P51812 whole entry): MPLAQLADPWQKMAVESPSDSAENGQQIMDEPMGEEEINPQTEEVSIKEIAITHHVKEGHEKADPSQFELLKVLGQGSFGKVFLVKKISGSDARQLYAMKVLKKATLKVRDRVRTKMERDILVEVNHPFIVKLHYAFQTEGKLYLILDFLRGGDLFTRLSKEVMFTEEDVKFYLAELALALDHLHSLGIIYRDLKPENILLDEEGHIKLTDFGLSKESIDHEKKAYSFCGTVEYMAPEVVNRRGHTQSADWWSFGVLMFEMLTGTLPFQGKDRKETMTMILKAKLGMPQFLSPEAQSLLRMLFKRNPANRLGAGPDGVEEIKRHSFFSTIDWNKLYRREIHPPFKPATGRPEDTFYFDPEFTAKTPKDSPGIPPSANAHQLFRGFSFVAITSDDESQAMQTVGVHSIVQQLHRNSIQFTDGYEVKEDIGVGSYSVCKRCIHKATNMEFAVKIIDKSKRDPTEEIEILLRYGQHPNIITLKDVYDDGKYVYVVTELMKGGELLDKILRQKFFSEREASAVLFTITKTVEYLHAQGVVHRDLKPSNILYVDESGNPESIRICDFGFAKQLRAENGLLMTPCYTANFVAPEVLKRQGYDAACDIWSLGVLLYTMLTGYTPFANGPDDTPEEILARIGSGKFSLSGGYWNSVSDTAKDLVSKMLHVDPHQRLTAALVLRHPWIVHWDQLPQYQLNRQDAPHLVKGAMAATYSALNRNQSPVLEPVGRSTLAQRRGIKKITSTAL

Sequence of Serine/threonine-protein kinase PAK 4 (O96013 whole entry, looked up): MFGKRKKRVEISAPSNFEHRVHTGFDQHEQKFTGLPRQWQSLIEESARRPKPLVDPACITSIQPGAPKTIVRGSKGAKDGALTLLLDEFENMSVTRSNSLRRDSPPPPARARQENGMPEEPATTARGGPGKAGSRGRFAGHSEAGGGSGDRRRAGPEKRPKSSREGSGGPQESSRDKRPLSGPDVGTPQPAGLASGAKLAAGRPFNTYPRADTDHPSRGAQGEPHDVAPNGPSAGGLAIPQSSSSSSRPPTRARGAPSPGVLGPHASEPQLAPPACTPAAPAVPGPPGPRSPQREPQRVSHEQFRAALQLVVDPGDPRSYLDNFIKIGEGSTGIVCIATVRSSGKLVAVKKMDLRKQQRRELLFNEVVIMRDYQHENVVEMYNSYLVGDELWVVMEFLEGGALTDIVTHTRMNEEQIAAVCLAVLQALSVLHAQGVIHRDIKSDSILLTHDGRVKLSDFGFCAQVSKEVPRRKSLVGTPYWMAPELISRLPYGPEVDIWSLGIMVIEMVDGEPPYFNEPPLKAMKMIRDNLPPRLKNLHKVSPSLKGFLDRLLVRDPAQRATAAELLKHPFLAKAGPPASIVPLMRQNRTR
Sequence of Serine/threonine-protein kinase Chk2 (O96017 whole entry): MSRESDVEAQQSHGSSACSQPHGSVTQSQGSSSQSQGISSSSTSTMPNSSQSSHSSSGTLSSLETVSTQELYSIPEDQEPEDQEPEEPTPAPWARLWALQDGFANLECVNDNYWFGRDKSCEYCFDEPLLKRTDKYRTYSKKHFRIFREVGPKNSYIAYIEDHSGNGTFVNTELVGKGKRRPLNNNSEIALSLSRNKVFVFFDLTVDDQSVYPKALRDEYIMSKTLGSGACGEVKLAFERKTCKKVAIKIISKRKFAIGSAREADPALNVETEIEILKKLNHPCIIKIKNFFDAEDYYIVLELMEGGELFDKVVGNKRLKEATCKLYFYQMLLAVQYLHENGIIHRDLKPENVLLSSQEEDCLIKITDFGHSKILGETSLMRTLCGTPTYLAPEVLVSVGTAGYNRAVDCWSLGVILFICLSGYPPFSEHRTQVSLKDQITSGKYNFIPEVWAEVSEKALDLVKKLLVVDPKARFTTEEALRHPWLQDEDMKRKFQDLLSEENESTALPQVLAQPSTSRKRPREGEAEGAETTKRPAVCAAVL

Take `Cc1nc(Nc2n[nH]c3c2CN(C(=O)N[C@H](CN(C)C)c2ccccc2)C3(C)C)c2sccc2n1` [PF-03758309]: the 50% inhibitory concentration (IC50) in the data set with NCI-H1666 amounted to 6.25 nM; in the data set on NCI-H1993, 11.9 nM; in the data set with SU.86.86, 898 nM; with NCI-H526, 1.4 nM; in the data set with NCI-H1299, 7 nM; in [5], 21 nM. Also, the IC50 in the data set on Calu-6 was determined as 7.3 nM; in the data set on NCI-H1651 it was 20 nM; in [6], 27 nM; with ZR-75-1 it was 0.49 nM; in [8], 302 nM; in the data set on NCI-H1437, 4.8 nM. For the same compound, in the data set on Panc 02.03, the IC50 stood at 540 nM. Further, the concentration at 216 h in data set [1] is 1.7 ng/mL. Besides, the result in the data set on HCT-116 [2] and in the data set with HCT-116 [9] was Active. Further, in the data set with A549, the inhibition in vivo at 10 mg/kg worked out at 71%. Also, the TdeltaS in [3] is 6.7 kcal/mol. Further, the inhibition in vivo at 1.1 mg/kg with HCT-116 [4] came out at 104%. The concentration at 144 h in data set [7] was 0.14 nM. Besides, in data set [10], the inhibition is 101%.

Usually IC50 stands for the concentration that inhibits the measured activity by half. For orientation: inhibition means the change of the read-out against control, counted positive when it falls.
